Source: PubChem BioAssay (Broad Institute)
Compounds with a hit are over-represented: about 2.9% of the library has one in this group of screens.
E-sel inducer – E-selectin induction in HUVECs, primary screen, imaging, HUVEC, immunofluorescence imaging, single point | normalized: neutral wells 0, TNF-alpha wells 100 | AID 686992, 2013 | activation, % at 7.58 µM | P16581 | 260,000 compounds, 0.37% hits;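 active means mean E-selectin-positive cell signal at least 10% of the positive control, reached in at least 60% of replicates, without over 20% cell loss; inconclusive means no rule given, readout overlaps actives, possibly toxicity-flagged; inactive means the rest, including those meeting only one limit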
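Material: HUVEC primary endothelial cells; Amount: 3,000 cells per well; Dosing: single concentration; Medium: EGM-2 growth medium on 0.1% gelatin-coated wells; Read-out basis: percent E-selectin-positive cells; Signal: immunofluorescence imaging; Control set: TNF-alpha, DMSO.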
SIRT5 inh – SIRT5 desuccinylase inhibitors, primary screen, biochemical, fluorescence imaging, single point, set 5; NAD-dependent protein deacylase sirtuin-5, mitochondrial (Homo sapiens), Q9NXA8; inhibition, % at 15 µM; Purified SirT5, succinyl-peptide AMC, trypsin-coupled fluorescence; AID 652115, 2013; 330,000 compounds, 1.1% hits; in the data active means inhibition above about 15%; inconclusive means no clear call, values can overlap the other calls
Target sequence (Q9NXA8 whole entry, looked up): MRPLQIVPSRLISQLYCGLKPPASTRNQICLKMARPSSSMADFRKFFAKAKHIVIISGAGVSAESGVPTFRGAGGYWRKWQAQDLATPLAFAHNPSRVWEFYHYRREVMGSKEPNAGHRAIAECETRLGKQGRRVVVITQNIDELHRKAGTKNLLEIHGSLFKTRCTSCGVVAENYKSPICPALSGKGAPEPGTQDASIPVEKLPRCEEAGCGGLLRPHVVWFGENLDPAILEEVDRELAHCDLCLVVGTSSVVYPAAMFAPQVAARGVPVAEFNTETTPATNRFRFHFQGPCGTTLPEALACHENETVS
DENV2 CPE rescue – inhibitors of DENV2 cytopathic effect, primary screen, cell-based, plate reader, single concentration. DENV2-infected cells, cytopathic effect rescue. CPE inhibition, % at 9.99 µM. 350,000 compounds, 1.7% hits. AID 651640, 2012; in the data active means CPE inhibition above about 20%, passing the limit was not always enough; inconclusive means no clear call, values can overlap the other calls; tested in BHK-21 cells
Numbers stand for hits; . = inactive; ? = inconclusive; / = not tested or not shown; ! = not confirmed by another sample.

SMILES	E-sel inducer	SIRT5 inh	DENV2 CPE rescue
CN(C(=O)Cn1nc(C(=O)O)c2ccccc2c1=O)c1ccccc1	.	.	.
Cc1noc(C)c1NC(=O)Nc1ccc2c(c1)C(=O)N([C@H](C)CO)C[C@H](C)[C@H](CN(C)C(=O)Nc1ccccc1)OCCCC[C@H](C)O2	.	.	68
CN(CC(=O)Nc1cc(C(F)(F)F)ccc1-n1cncn1)Cc1nc2ccccc2c(=O)[nH]1	/	.	.
CC(=O)c1ccc(NC(=O)c2cc(Cl)nc3ccccc23)cc1	/	.	.
CCN(CC)c1ccc(/C=C/c2cccc[n+]2C)c(OC)c1	/	.	.
CC(C)CC#Cc1ccc([C@H]2[C@H](CO)N3C(=O)CN(C(=O)CN4CCOCC4)C[C@@H]23)cc1	.	.	.
CC(C)NC(=O)Nc1ccc2c(c1)C(=O)N([C@@H](C)CO)C[C@H](C)[C@@H](CN(C)Cc1ccc(C(=O)O)cc1)OCCCC[C@@H](C)O2	.	.	.
CC1CCCCC1NC(=S)NC(=O)c1sc2ccccc2c1Cl (configuration not stated)	.	.	.
Cc1ccc(S(=O)(=O)Nc2ccc3c(c2)C(=O)N([C@H](C)CO)C[C@@H](C)[C@H](CN(C)S(=O)(=O)c2ccc(F)cc2)OCCCC[C@@H](C)O3)cc1	.	.	.
O=C(CCc1ccccc1)Nc1ccccc1C(=O)N1CCOCC1	.	/	.
COc1ccc(CN(C)C(=O)c2ccc(Oc3ccccc3)cc2)cc1F	.	.	.
CCN(CC)S(=O)(=O)c1ccc2[nH]c(=O)cc(C(=O)Nc3ccccc3N3CCCC3)c2c1	.	.	.
C[C@@H]1CN([C@@H](C)CO)C(=O)c2cccc(NC(=O)c3cnccn3)c2O[C@H]1CN(C)CC1CCCCC1	.	.	.
COc1ccc(CN(C(=O)c2ccco2)c2ccc(C)c(C)c2)cc1	/	112	.
OC[C@@H]1[C@H](c2ccc(-c3ccccc3F)cc2)[C@H]2CN(Cc3cncnc3)CCCCN12	.	.	?
N#Cc1ccc(S(=O)(=O)NC2CCN(Cc3ccccc3)CC2)cc1	/	.	.
CC(C)NC(=O)N1CCCCN2[C@H](CO)[C@H](c3ccc(C#CC4CC4)cc3)[C@H]2C1	.	.	66.2
COc1ccc(NC(=O)N(C)C[C@H]2Oc3ccc(NC(=O)Cc4ccccc4)cc3C(=O)N([C@@H](C)CO)C[C@H]2C)cc1	.	.	.
CCN(CC)CCNC(=O)C1c2ccccc2Oc2ccccc21	/	.	.
N#Cc1cc(Nc2c(N)nc[nH]c2=O)c([N+](=O)[O-])cc1C#N	.	.	.
CCCCn1nc(C(=O)Nc2ccc3c(c2)OCO3)c2ccccc2c1=O	.	.	36.2
CCCC#Cc1ccc([C@@H]2[C@H](CO)N3CCCCN(CC4CCOCC4)C[C@@H]23)cc1	.	.	46
CCN(CC)S(=O)(=O)c1ccc2[nH]c(=O)cc(C(=O)NCC(c3ccco3)N3CCCC3)c2c1 (configuration not stated)	.	.	27
CC(CNC(=O)Cn1ccc(NC(=O)OCc2ccccc2)nc1=O)c1ccccc1 (configuration not stated)	.	.	36
Cc1cccc(S(=O)(=O)N[C@@H]2CC[C@@H](CCNS(=O)(=O)c3ccccc3F)O[C@@H]2CO)c1	.	.	.
SMILES	E-sel inducer	SIRT5 inh	DENV2 CPE rescue
COc1ccc(C(=O)Nc2cccc(OC)c2)cc1	/	.	.
O=C(CN1C(=O)c2cccc3cccc(c23)C1=O)NCCCO	63	.	.
COc1ccc(NC(=O)N2[C@@H]3CNC[C@H]2C3c2ccc(-c3ccc(C)cc3)cc2)cc1 (some centres not stated)	.	.	32.7!
O=C1c2cccc3cccc(c23)C(=O)N1c1ccccc1Cl	.	.	.
Cc1cccc(C)c1NC(=O)COC(=O)Cc1ccsc1	/	.	.
CCN1C(=O)C(=O)c2cc(C)ccc21	.	/	.
Cc1noc(C)c1NC(=O)Nc1ccc2c(c1)C(=O)N([C@H](C)CO)C[C@H](C)[C@@H](CN(C)Cc1ccccc1)O2	.	.	23
O=S(=O)(c1ccc(F)cc1)N1CCCCN2[C@H](C1)[C@H](c1ccc(C#CC3CCCC3)cc1)[C@@H]2CO	/	18	.
Cc1noc(C)c1NC(=O)Nc1ccc2c(c1)C(=O)N([C@@H](C)CO)C[C@@H](C)[C@@H](CN(C)S(C)(=O)=O)OCCCC[C@@H](C)O2	.	.	102.1
O=C(COC(=O)/C=C/c1ccc(Cl)cc1Cl)Nc1cc(C(F)(F)F)ccc1N1CCOCC1	/	.	.
O=C(C[C@H]1CC[C@@H]2[C@H](COC[C@H](O)CN2Cc2cccc(F)c2)O1)NCc1cccc(F)c1	.	20!	.
Cc1ccc(C(=O)NCc2ccc3c(c2)OCO3)cc1Cl	.	.	.
O=C(CCN1CCCCC1)N[C@H]1CC[C@H](CC(=O)N2CCC(Cc3ccccc3)CC2)O[C@H]1CO	.	.	.
COc1cccc(-c2ccc([C@@H]3[C@H]4CN(C(=O)c5ccc(F)cc5)CCCCN4[C@H]3CO)cc2)c1	.	.	.
O=C(c1ccccc1)N1CC[C@@H]2[C@H](CO)Nc3ccc(C#Cc4ccccc4F)cc3[C@@H]21	.	.	.
N#C[C@@H]1[C@@H](c2ccccc2C2=CCCCC2)[C@@H](CO)N1S(=O)(=O)c1cccc(F)c1	.	.	.
Cc1ccc(S(=O)(=O)N(C)C[C@H]2OCCCC[C@H](C)Oc3ccc(NS(C)(=O)=O)cc3C(=O)N([C@H](C)CO)C[C@H]2C)cc1	.	.	.
C[C@@H]1CN([C@@H](C)CO)C(=O)c2cc(NS(=O)(=O)c3cccs3)ccc2O[C@@H](C)CCCCO[C@H]1CN(C)C(=O)Nc1ccc(F)cc1	.	.	.
C[C@H]1CN([C@@H](C)CO)C(=O)Cc2cc(NS(=O)(=O)c3ccc(Cl)cc3)ccc2O[C@H]1CN(C)Cc1ccc(Oc2ccccc2)cc1	.	.	.
CC(Sc1n[nH]c(N)n1)C(=O)Nc1ccccc1-c1ccccc1 (configuration not stated)	.	.	.
Cc1ccc(OCc2ccc(-c3ccccc3)cc2)c([N+](=O)[O-])n1	/	.	35.8
COc1cc(NC(=O)N2CCc3nc(Nc4cc(Cl)cc(Cl)c4)ncc3C2)cc(OC)c1OC	.	.	46.5
